Experimental data from ChEMBL document CHEMBL5370663, “Neurite Outgrowth-Inducing Drimane-Type Sesquiterpenoids Isolated from Cultures of the Polypore Abundisporus violaceus MUCL 56355” (J Nat Prod, 2023).
Active and inactive are the calls of the source. The calls are words filed in the database; no cut-off is given here.

Columns and labels:
[1] = tested on: Schizosaccharomyces pombe; test: Antifungal activity against Schizosaccharomyces pombe DSM 70572 assessed as fungal growth inhibition at 66.7 to 0.52 microg/ml incubated overnight by serial dilution assay; format: functional, organism-based; conditions: dose 66.7-0.52 µg/ml
Summary of the method: (§1)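 Broth microdilution MIC. Compounds diluted in methanol across 66.7–0.52 μg/mL; incubated overnight. MIC is the lowest concentration with no visible growth of the test strain. Positive controls were ciprofloxacin, kanamycin, gentamycin and oxytetracycline for bacteria and nystatin for fungi.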

Staphylococcus aureus = test: Antibacterial activity against Staphylococcus aureus DSM 346 assessed as bacterial growth inhibition at 66.7 to 0.52 microg/ml incubated overnight by serial dilution assay; format: functional, organism-based; conditions: dose 66.7-0.52 µg/ml; summary of the method: as §1
Acinetobacter baumannii = test: Antibacterial activity against Acinetobacter baumannii DSM 30008 assessed as bacterial growth inhibition at 66.7 to 0.52 microg/ml incubated overnight by serial dilution assay; format: functional, organism-based; conditions: dose 66.7-0.52 µg/ml; summary of the method: as §1
Pseudomonas aeruginosa = test: Antibacterial activity against Pseudomonas aeruginosa PA14 assessed as bacterial growth inhibition at 66.7 to 0.52 microg/ml incubated overnight by serial dilution assay; format: functional, organism-based; conditions: dose 66.7-0.52 µg/ml; summary of the method: as §1
Candida albicans = test: Antifungal activity against Candida albicans DSM 1665 assessed as fungal growth inhibition at 66.7 to 0.52 microg/ml incubated overnight by serial dilution assay; format: functional, organism-based; conditions: dose 66.7-0.52 µg/ml; summary of the method: as §1
L929 = test: Cytotoxicity against mouse L929 cells incubated for 5 days by MTT assay; format: toxicity, cell-based; conditions: l929, 120 h, time 5 day
Summary of the method: (§2)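 MTT viability test in 96-well plates on KB3.1 (human endocervical adenocarcinoma) and L929 (mouse fibroblast) lines, reported as IC50; epothilone B positive control.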

[2] = tested on: Chromobacterium violaceum; test: Antibacterial activity against Chromobacterium violaceum DSM 30191 assessed as bacterial growth inhibition at 66.7 to 0.52 microg/ml incubated overnight by serial dilution assay; format: functional, organism-based; conditions: dose 66.7-0.52 µg/ml; summary of the method: as §1
[3] = tested on: Mycolicibacterium smegmatis; test: Antibacterial activity against Mycobacterium smegmatis ATCC 700084 assessed as bacterial growth inhibition at 66.7 to 0.52 microg/ml incubated overnight by serial dilution assay; format: functional, organism-based; conditions: dose 66.7-0.52 µg/ml; summary of the method: as §1
Rhodotorula glutinis = test: Antifungal activity against Rhodotorula glutinis DSM 10134 assessed as fungal growth inhibition at 66.7 to 0.52 microg/ml incubated overnight by serial dilution assay; format: functional, organism-based; conditions: dose 66.7-0.52 µg/ml; summary of the method: as §1
KB 3-1 = test: Cytotoxicity against human KB-3-1 cells incubated for 5 days by MTT assay; format: toxicity, cell-based; conditions: kb 3-1, 120 h, time 5 day; summary of the method: as §2
Bacillus subtilis = test: Antibacterial activity against Bacillus subtilis DSM 10 assessed as bacterial growth inhibition at 66.7 to 0.52 microg/ml incubated overnight by serial dilution assay; format: functional, organism-based; conditions: dose 66.7-0.52 µg/ml; summary of the method: as §1
Wickerhamomyces anomalus = test: Antifungal activity against Pichia anomala DSM 6766 assessed as fungal growth inhibition at 66.7 to 0.52 microg/ml incubated overnight by serial dilution assay; format: functional, organism-based; conditions: dose 66.7-0.52 µg/ml; summary of the method: as §1
Mucor hiemalis = test: Antifungal activity against Mucor hiemalis DSM 2656 assessed as fungal growth inhibition at 66.7 to 0.52 microg/mlincubated overnight by serial dilution assay; format: functional, organism-based; conditions: dose 66.7-0.52 µg/ml; summary of the method: as §1
Escherichia coli = test: Antibacterial activity against Escherichia coli DSM 1116 assessed as bacterial growth inhibition at 66.7 to 0.52 microg/ml incubated overnight by serial dilution assay; format: functional, organism-based; conditions: dose 66.7-0.52 µg/ml; summary of the method: as §1
PC-12 = test: Induction of neurite outgrowth in NGF-treated rat PC12 cells at 5 ug/mL measured after 48 hrs by phase contrast microscopy; format: functional, cell-based; conditions: dose 5.0 µg/ml
Summary of the method: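 PC-12 cells grown in RPMI-1640 with 10% heat-inactivated horse serum, 5% FBS and 2 mM L-glutamine. Seeded at 1.5 × 10^4 cells/well on collagen IV and allowed to attach 6 h at 37 °C, 7.5% CO2. Medium then switched to differentiation medium (1% horse serum) with compound at 5 μg/mL plus NGF 5 ng/mL; DMSO control. Mean neurite length from phase-contrast live imaging at 48 h; five independent experiments, one-tailed t-test.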

Structure (SMILES)	inhibition [1]	inhibition (Staphylococcus aureus)	inhibition (Acinetobacter baumannii)	inhibition (Pseudomonas aeruginosa)	inhibition (Candida albicans)	Activity (L929)	inhibition [2]	inhibition [3]	inhibition (Rhodotorula glutinis)	Activity (KB 3-1)	inhibition (Bacillus subtilis)	inhibition (Wickerhamomyces anomalus)	inhibition (Mucor hiemalis)	inhibition (Escherichia coli)	Activity (PC-12)
COC(=O)[C@H]1C(C(=O)O)=CC[C@@H]2[C@]1(C)CCC[C@@]2(C)C(=O)O	inactive	inactive	inactive	inactive	inactive	Non-Toxic	inactive	inactive	inactive	Non-Toxic	inactive	inactive	inactive	inactive	
C[C@]12CCC[C@@](C)(C(=O)O)[C@@H]1CC=C1CO[C@H](O)[C@@H]12	inactive	inactive	inactive	inactive	inactive	Non-Toxic	inactive	inactive	inactive	Non-Toxic	inactive	inactive	inactive	inactive	Active
C[C@@]12C=C(CO)C(=O)C[C@H]1[C@](C)(C(=O)O)CC[C@@H]2O	inactive	inactive	inactive	inactive	inactive	Non-Toxic	inactive	inactive	inactive	Non-Toxic	inactive	inactive	inactive	inactive	Active
C[C@@]1(C(=O)O)CCC[C@]2(C)c3cocc3C(=O)C[C@@H]12	inactive	inactive	inactive	inactive	inactive	Non-Toxic	inactive	inactive	inactive	Non-Toxic	inactive	inactive	inactive	inactive	Active
C[C@@]12C=C(CO)[C@@H](O)C[C@H]1[C@](C)(C(=O)O)CCC2	inactive	inactive	inactive	inactive	inactive	Non-Toxic	inactive	inactive	inactive	Non-Toxic	inactive	inactive	inactive	inactive	Active
C[C@@]1(C(=O)O)CCC[C@]2(C)C3=C(COC3=O)C(=O)C[C@@H]12	inactive	inactive	inactive	inactive	inactive	Non-Toxic	inactive	inactive	inactive	Non-Toxic	inactive	inactive	inactive	inactive	
C[C@]12CCC[C@@](C)(C(=O)O)[C@@H]1CC=C(CO)[C@H]2C=O	inactive	inactive	inactive	inactive	inactive	Non-Toxic	inactive	inactive	inactive	Non-Toxic	inactive	inactive	inactive	inactive	Active
C[C@@]12C=C(C(=O)O)[C@@H](O)C[C@H]1[C@](C)(C(=O)O)CCC2	inactive	inactive	inactive	inactive	inactive	Non-Toxic	inactive	inactive	inactive	Non-Toxic	inactive	inactive	inactive	inactive	Active
